HSP90 refold inh = HSP90 inhibitors, primary screen, cell lysate, luminescence; Heat shock protein HSP 90 (rabbit reticulocyte lysate; luciferase refolding); actives 0.91% (n = 290,000); Rabbit reticulocyte lysate, luciferase refolding luminescence, 3 h; inhibition, % at 5.6 µM;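 active means inhibition above the screen-wide mean plus 3 SD, computed separately per campaign, cut at about 16% in these data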;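 further: 0% = DMSO wells and 100% = 60 µM geldanamycin wells; inhibitors lower the luminescence because luciferase stays unfolded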
SENP8 block-1 = SENP8 protease inhibitors, primary screen, biochemical, luminescence; actives 1.2% (n = 330,000); Sentrin-specific protease 8 (Homo sapiens), Q96LD8; purified SENP8, Z-RLRGG-aminoluciferin cleavage; inhibition, % at 10 µM; in the data active means inhibition above about 50%
SENP6 inh = SENP6 protease inhibitors, primary screen, biochemical, luminescence, uHTS. Sentrin-specific protease 6 (Homo sapiens), Q9GZR1. Recombinant SENP6 catalytic domain, aminoluciferin luminescence. inhibition, % at 10 µM. actives 1.8% (n = 330,000). AID 2599, 2010;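 active means inhibition above about 50% at the single tested dose, limit read from the data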;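 further: plate controls were DMSO wells with enzyme for no effect and DMSO wells lacking enzyme for full effect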
Target sequence (Q9GZR1 628-1112 limits assumed): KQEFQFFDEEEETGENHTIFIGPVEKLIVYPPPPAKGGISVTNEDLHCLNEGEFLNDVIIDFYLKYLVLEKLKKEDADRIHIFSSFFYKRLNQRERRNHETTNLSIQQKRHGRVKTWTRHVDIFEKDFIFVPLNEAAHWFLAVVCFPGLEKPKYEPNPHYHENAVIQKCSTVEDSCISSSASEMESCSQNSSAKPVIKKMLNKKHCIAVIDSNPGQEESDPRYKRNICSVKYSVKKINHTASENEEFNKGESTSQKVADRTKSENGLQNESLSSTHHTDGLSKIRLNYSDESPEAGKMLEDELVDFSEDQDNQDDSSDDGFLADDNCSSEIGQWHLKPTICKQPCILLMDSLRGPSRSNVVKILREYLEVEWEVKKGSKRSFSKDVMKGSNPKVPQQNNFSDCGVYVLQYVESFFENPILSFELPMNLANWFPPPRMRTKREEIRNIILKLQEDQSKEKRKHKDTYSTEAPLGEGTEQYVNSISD
SENP7 block = SENP7 protease inhibitors, primary screen, biochemical, luminescence, uHTS | inhibition, % at 5 µM | recombinant SENP7, Z-RLRGG-aminoluciferin luminescence, 40 min | Sentrin-specific protease 7 (Homo sapiens), Q9BQF6 | AID 434973, 2010 | actives 1.5% (n = 330,000);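 active means inhibition above about 50% at the single test dose, limit read from the data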;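 further: plate controls were DMSO with enzyme for no effect and no enzyme buffer wells for full effect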
SENP1 FRET inh = human SENP1 catalytic domain inhibitors, primary screen, biochemical, FRET, uHTS | actives 0.21% (n = 360,000) | inhibition, % at 10 µM | recombinant SENP1 catalytic domain, CyPet-SUMO1-YPet FRET cleavage | AID 624204, 2012;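 active means inhibition at least 30% at 10 µM, raw YFP signal under a set limit, fluorescence ratio 0.5 to 1.5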;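 further: 0% = enzyme with DMSO and 100% = no enzyme wells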
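System: Recombinant human SENP1 catalytic domain, His6-tagged | Incubation: Enzyme reaction for 50 min at room temperature, dark | Medium: Tris pH 8 with BME, BSA, NP40 and catalase | Also added: 25 nM SUMO1 FRET substrate | Compound: 10 µM single point, 0.5% DMSO | Measured by: FRET fluorescence in CFP and YFP emission channels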
SENP8 block-2 = human SENP8 protease inhibitors, primary screen, biochemical, fluorescence, Nedd8 protein substrate, uHTS | actives 0.64% (n = 360,000) | AID 602440, 2012 | inhibition, % at 20 µM | recombinant SENP8 | Sentrin-specific protease 8 (Homo sapiens), Q96LD8; in the data active means inhibition mostly above about 40%, no sharp cut-off; inactive means mostly below about 27%
HSP90 inh confirm = HSP90 inhibitors, confirmation, cell lysate, luminescence. shares compounds with HSP90 refold inh. actives 64% (n = 2,300). rabbit reticulocyte lysate, luciferase refolding luminescence, 3 h. inhibition, % at 5.9 µM; in the data active means inhibition above about 18%;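 further: 0% = vehicle wells and 100% = reference inhibitor wells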
luciferase ctr = firefly luciferase inhibitors, HSP90 counter-screen, confirmation, artefact control for HSP90 inhibitor project, biochemical, luminescence, triplicate. shares compounds with HSP90 refold inh. purified native firefly luciferase. inhibition, % at 5.9 µM. actives 48% (n = 2,300);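 active means inhibition above the mean inhibition of all tested sample wells plus 3 SD, cut at about 10% in these data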;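 further: 0% = DMSO with luciferase and 100% = wells lacking luciferase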
Active calls of the source: *; . = not tested or not shown. This is a sample that favours compounds with a hit; in the whole collection about 2.9% have one here.

SMILES	HSP90 refold inh	SENP8 block-1	SENP6 inh	SENP7 block	SENP1 FRET inh	SENP8 block-2	HSP90 inh confirm	luciferase ctr
Cc1cccc(N2CCN(C(=O)C3CCC(=O)N(Cc4ccccc4F)C3)CC2)c1C (stereo not given)	4	7	2	3	1	7	.	.
COC(=O)c1ccc(NC(=O)C[n+]2ccccc2C)cc1	20*	2	12	4	-1	15	1	-4
Cc1noc(C(=O)Nc2ccc(Cl)cc2)c1Cl	25*	3	-12	1	.	.	2	-3
N/C(=N\NC(=O)Nc1ccc(Cl)cc1)c1ccccn1	24*	-3	-16	5	3	6	-4	-16
Cc1ccc(-c2nc3ccccn3c2C=O)cc1	1	28	45	41	-4	0	.	.
O=C(N/N=C/c1cccnc1)c1ccc(NC(=O)c2ccc(Cl)cc2)cc1	20*	3	7	-3	-5	3	-5	-12
Cc1ccc2c(c1)C(=O)C(=O)N2CCOc1ccccc1	21*	-4	-16	0	0	18	3	-26
Cc1ccc(C(=O)NCCSC(C)(C)C)cc1	19*	-2	-5	4	2	21	31*	24*
Cc1c(C=O)c2ccccc2n1CC(=O)N1CCc2ccccc2C1	-1	1	10	4	1	10	.	.
Cn1nnc2cc(NC(=O)Nc3ccccc3F)ccc21	.	.	.	.	2	1	.	.
CC(=O)c1c(C)[nH]c(C(=O)Nc2ccc(C)cn2)c1C	27*	-7	29	20	2	4	79*	70*
CC(C)C(=O)N1CCN(c2ccc(NC(=O)c3cccs3)cc2)CC1	-1	-8	-10	-6	1	18	.	.
COc1ccc(C(=O)N2CCOCC2)cc1S(=O)(=O)N1CCCc2ccccc21	20*	6	14	0	1	6	1	-6
Cc1ccc(N2CC(O)=C(c3nc4ccccc4c(=O)[nH]3)C2=N)cc1C	25*	4	-2	0	1	-382	-11	-10
COc1ccc(CC(=O)Nc2nn(C)c3nc4c(C)cccc4cc23)cc1	1	13	-1	1	-35	-436	.	.
C[C@H]1CN([C@@H](C)CO)C(=O)CCCn2cc(nn2)CO[C@@H]1CN(C)S(=O)(=O)c1ccc(Oc2ccccc2)cc1	.	.	.	.	-1	8	.	.
COc1ccc(-c2onc3ccc(C(=O)/C=C/N(C)C)cc23)cc1	31*	-3	-2	7	-27	-269	2	1
CCN(C(=O)COC(=O)C(C)(C)Oc1ccc(Cl)cc1)c1c(N)n(Cc2ccccc2)c(=O)[nH]c1=O	.	.	.	.	1	12	.	.
CCCCN=C1NN=C(c2ccc3c(c2)OCCO3)CS1	52*	18	15	-2	3	-10	42*	35*
COc1ccc(/C=N\Nc2ccccc2[N+](=O)[O-])c(C(=O)O)c1OC	18*	0	-4	7	5	32	6	8
CC(=O)c1c(C)[nH]c(C(=O)Nc2cc(C)cc(C)c2)c1C	1	-2	-13	5	-4	7	.	.
CC(CC(=O)c1ccccc1)=NCC(O)CN=C(C)CC(=O)c1ccccc1 (stereo not given)	.	.	.	.	1	-12	.	.
CCc1nnc(SCC(=O)Nc2ccc(F)cc2)o1	-2	2	-4	-1	3	3	.	.
CCOc1ccc(-c2cc(C(=O)N/N=C(\C)c3cccnc3)c3ccccc3n2)cc1	28*	4	6	6	2	-414	3	-23
Clc1cccc(N/N=C/c2ccc(N3CCOCC3)cc2)c1	-1	-17	-34	-8	-13	-164	.	.
SMILES	HSP90 refold inh	SENP8 block-1	SENP6 inh	SENP7 block	SENP1 FRET inh	SENP8 block-2	HSP90 inh confirm	luciferase ctr
Cc1c(NC(=O)C(C)OC(=O)c2cc(Cl)ccc2O)c(=O)n(-c2ccccc2)n1C (stereo not given)	0	2	3	5	2	-22	.	.
CC(=O)c1c(C)[nH]c(C(=O)Nc2nc(C)cs2)c1C	51*	3	7	20	-2	-84	77*	66*
O=C(/C=C/[C@H]1O[C@@H](n2cnc3c(NC(=O)c4ccccc4)ncnc32)[C@H](O)[C@@H]1O)NCCc1ccc(F)cc1	.	.	.	.	1	23	.	.
Cc1ccc(NC(=O)c2ccc3c(c2)OCCO3)cc1	20*	26	48	34	1	35	51*	45*
CC1(C)C(=O)NCCN1C(=O)CC1C(=O)NCCN1CC(c1ccccc1)c1ccccc1 (stereo not given)	24*	-3	-25	-5	-16	-42	-2	-3
Cc1cc(C(=O)N/N=C/c2ccc(O)c(O)c2O)c(C)n1-c1ccccc1	17*	.	.	.	-5	39	2	-20
COc1ccccc1C(=O)Nc1nc2ccccc2s1	91*	97*	100*	100*	1	-171	96*	93*
Cc1ccc2[nH]c(C(=O)N3CCN(C(c4ccccc4)c4ccccc4)CC3)cc2c1	0	-6	4	9	1	10	.	.
O=C(NCc1ccco1)c1cc([N+](=O)[O-])ccc1Cl	-4	1	12	10	3	5	.	.
Fc1ccccc1OCCSc1nnnn1-c1ccccc1	25*	-1	-32	8	1	6	29*	6
O=C(O)c1ccc(-n2cc(-c3cc4ccccc4oc3=O)[nH]c2=S)cc1	-3	.	.	.	-24	-398	.	.
CC(=O)CSc1nnc(-c2ccc3c(c2)OCO3)o1	18*	1	-5	11	-2	9	37*	5
Clc1ccc(-c2nnc(SCc3nc4ccccc4[nH]3)o2)c(Cl)c1	0	0	-7	2	8	8	.	.

Source: PubChem (several laboratories)
